Shown are actives, neighbours in structure and some others; about 1.6% of the full set was active somewhere.
NR1D1 modulator: modulators of Rev-erb alpha DNA binding, primary screen, biochemical, FITC-DNA, fluorescence polarization, uHTS | activity, % at 10 µM | Rev-erbα–FITC-DNA binding, 90 min | 0.79% of 370,000 active | Nuclear receptor subfamily 1 group D member 1 (Homo sapiens), P20393;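 active = activity above about 14%, limit read from the data; passing the limit was not always enough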
NR2E3 ag-1: NR2E3 agonists in two-hybrid cells, primary screen, cell-based, luminescence, CHO-S, Gal4-NCOR/VP16-NR2E3. Photoreceptor-specific nuclear receptor (Homo sapiens), Q9Y5X4. luciferase. AID 602229, 2012. 0.35% of 360,000 active. inhibition of corepressor binding, % at 3.98 µM;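 active = inhibition above the mean of all tested compounds plus 3 SD, cut at about 70% in these data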;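 also: higher means lower luciferase signal from less NR2E3 corepressor binding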
Target sequence (Q9Y5X4 whole entry, looked up, the tested form may be a part): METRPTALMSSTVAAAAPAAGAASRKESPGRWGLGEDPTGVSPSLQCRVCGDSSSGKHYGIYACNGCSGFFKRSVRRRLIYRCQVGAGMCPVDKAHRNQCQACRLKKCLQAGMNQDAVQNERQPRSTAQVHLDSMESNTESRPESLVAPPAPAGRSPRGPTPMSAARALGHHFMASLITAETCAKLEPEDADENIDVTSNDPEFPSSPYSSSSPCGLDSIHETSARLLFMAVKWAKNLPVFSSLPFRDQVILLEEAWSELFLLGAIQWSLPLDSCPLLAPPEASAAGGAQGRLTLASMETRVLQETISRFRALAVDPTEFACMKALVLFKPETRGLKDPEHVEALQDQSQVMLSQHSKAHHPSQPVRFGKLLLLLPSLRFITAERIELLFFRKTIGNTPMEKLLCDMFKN
VLA-4 inh: inhibition in human VLA-4 binding assay, primary screen, VLA-4 allosteric modulator project, MLPCN library, flow cytometry, VLA-4 expressing cells | Integrin alpha-4 (Homo sapiens), P13612 | ligand binding flow cytometry | inhibition, % (about 7 µM as worked out from the volumes in the protocol) | 0.2% of 330,000 active; in the data active = inhibition above about 50%
PG9 Ab binder: binders of HIV-1 gp120 antibody PG9, primary screen, biochemical, TR-FRET; TR-FRET gp120-PG9 antibody binding; inhibition, % at 6.7 µM; AID 624416, 2012; 0.43% of 360,000 active; in the data active = inhibition above about 8.5%
NR2E3 ag-2: inhibitors of NR2E3-RetCOR corepressor binding, primary screen, NR2E3 agonist project, biochemical, TR-FRET, GST-NR2E3, biotin-RetCOR. Photoreceptor-specific nuclear receptor (Homo sapiens), Q9Y5X4. 1536-well. inhibition of corepressor binding, % at 4.78 µM. 0.12% of 320,000 active. AID 2300, 2010;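 active = percent inhibition above the cutoff of mean plus 3 SD of all tested compounds, set per screening campaign, cut at about 20% in these data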
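system = GST-tagged NR2E3 plus biotinylated RetCOR corepressor | input = 1.35 nM GST-NR2E3 | also added = 7 nM biotin-RetCOR | schedule = 5 h incubation at 4 °C | measured by = TR-FRET with europium anti-GST and streptavidin-D2, 340 nm excitation | read-out = percent loss of FRET ratio relative to control wells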
Rev-erbA confirm: modulators of Rev-erb alpha DNA binding, confirmation, biochemical, FITC-DNA, fluorescence polarization, single point. AID 1259319, 2017. shares compounds with NR1D1 modulator. 90 min. activation, % at 25 µM. 61% of 3,000 active;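 active = activation at or above a set limit, or at least 3 SD above the negative control mean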
RORg counter: modulation of RORgamma DNA binding, dose response, counter-screen for Rev-erb alpha modulator project, biochemical, fluorescence polarization, FITC-DNA; shares compounds with NR1D1 modulator; purified RORgamma protein-FITC-DNA binding; IC50, µM; 8% of 910 active; AID 1259320, 2017;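 active = Compounds whose fitted half-maximal concentration for disrupting protein-DNA binding is below 10 micromolar; the record names Rev-erb in its text, so the target is in doubt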
Large screens that a line does not name were inactive (follow-up assays come after a bar, where shown); ! = repeats disagree.

Cc1ccccc1NC(=O)OC1CCC12CCC(c1ccccc1)CC2 (stereo not drawn)	none (no result: NR2E3 ag-1, VLA-4 inh, PG9 Ab binder, NR2E3 ag-2)
O=C(NCc1ccccc1)OC1CC2CC1[C@H]1CCCCN1C2=O (stereo partly drawn)	none (no result: VLA-4 inh, NR2E3 ag-2)
Cc1ccc(NC(=O)c2ccc3nsnc3c2)c(Cl)c1	NR1D1 modulator 27 | Rev-erbA confirm inactive
CCOc1ccc(NC(=O)c2sc3nc(N4CCOCC4)c4c(c3c2N)CC(C)(C)OC4)cc1	NR1D1 modulator 33 | Rev-erbA confirm inactive
CCn1nc(NC(=O)CC(C)C)c2cc3cccc(C)c3nc21	NR1D1 modulator 23.7 | Rev-erbA confirm inactive
COc1ccc2c(c1)c(/C=C/c1cc[n+](C)cc1)cn2C	NR1D1 modulator 100 | Rev-erbA confirm 79 | RORg counter inactive
Cc1ccc(S(=O)(=O)c2nc(Nc3ccccc3C#N)sc2Cl)cc1	NR1D1 modulator 27, PG9 Ab binder 46 | Rev-erbA confirm 36 | RORg counter inactive
CCOc1cc(CCNC(=O)c2cc3sccc3n2CC)ccc1OC	none (no result: NR2E3 ag-1, VLA-4 inh, PG9 Ab binder, NR2E3 ag-2)
COCCn1c(=NC(=O)c2ccco2)sc2cc(C(=O)OC)ccc21	NR1D1 modulator 42.1 | Rev-erbA confirm 37.8 | RORg counter inactive
CCOc1cc2[nH]c(=S)n(C3CCN(Cc4ccccc4)CC3)c(=O)c2cc1OCC	none
O=C(NCCC(=O)N1CCN(c2ccccn2)CC1)c1ccc(Br)cc1	none
Cc1cc(C)cc(NC(=O)CSc2nc3ccccc3nc2N2CCCCC2)c1	none
C[C@H]1[C@@H](OC(=O)NCCc2ccccc2)CC[C@@]23CCCN2C(=O)CCC[C@@H]13	none (no result: NR2E3 ag-1, VLA-4 inh, PG9 Ab binder, NR2E3 ag-2)
CCN(C(=O)c1ccco1)c1nnc(-c2ccc(OC)cc2)s1	NR1D1 modulator 25 | Rev-erbA confirm inactive
Cc1ccc(-c2nc3c(c(=O)c4ccccc4n3C)c(=O)n2-c2ccc(F)cc2)cc1	NR1D1 modulator 69 | Rev-erbA confirm 43 | RORg counter 2.7
COc1ccc2c(C=O)c[nH]c2c1	none
COC(=O)c1c(NC(=O)c2ccc(N(C)S(=O)(=O)c3ccc(C)cc3)cc2)sc2c1CCCC2	NR1D1 modulator 34.0 | Rev-erbA confirm inactive
O=C(Nc1ccc(-c2nc3ccccc3o2)cc1)c1ccc2c(c1)OCO2	none
CCC[C@@H]1C[C@@H](C(=O)N[C@@H]([C@H]2O[C@H](SC)[C@H](OP(=O)(O)O)[C@@H](O)[C@H]2O)[C@H](C)Cl)N(C)C1	none (no result: NR2E3 ag-1, VLA-4 inh, PG9 Ab binder, NR2E3 ag-2)
O=C(Nc1ccc(F)cc1)Nc1c(-c2ccc(F)cc2)nc2ncccn12	none (no result: NR2E3 ag-1, VLA-4 inh, PG9 Ab binder, NR2E3 ag-2)
CCSc1nnc(-c2ccc(Cl)cc2)c2ccccc12	NR1D1 modulator 239 | Rev-erbA confirm 289 | RORg counter inactive
Cc1ccc2nc(SCC(=O)Nc3ccc4c(c3)CCC4)[nH]c2c1	none
Cc1cccc(N2CCN(c3ccc4cc(S(=O)(=O)N5CCCCC5)ccc4n3)CC2)c1C	NR1D1 modulator 101 | Rev-erbA confirm 50 | RORg counter inactive
COc1ccc(C(=O)NCc2cccc(Cl)c2)cc1S(=O)(=O)N1CCOCC1	none
COC(=O)c1c(C(=O)OC)c2ccccn2c1C(=O)c1ccccc1	none
O=C(c1ccc2c(=O)n(Cc3ccccc3Cl)c(=S)[nH]c2c1)N1CCOCC1	NR1D1 modulator 32 | Rev-erbA confirm 27
Cc1cc(C)cc(NC(=O)N2CCC(c3nc4ccc(Cl)cc4[nH]3)CC2)c1	none (no result: NR2E3 ag-1, VLA-4 inh, PG9 Ab binder, NR2E3 ag-2)
COc1ccc(Cl)cc1Nc1nc(C)nc2c1oc1ccccc12	NR1D1 modulator 15 | Rev-erbA confirm 23
C=C(C)CSc1nc(N)c(C#N)c(-c2ccc(C)cc2)c1C#N	NR1D1 modulator 24 | Rev-erbA confirm 18
Cc1cc(OC(C)C(=O)NC2CC(C)(C)NC(C)(C)C2)c2c(C)c(C)c(=O)oc2c1 (stereo not drawn)	none (no result: VLA-4 inh, NR2E3 ag-2)
Cc1ccnc2nc(C(=O)OCC(=O)N(C)C3CCCCC3)nn12	none (no result: VLA-4 inh, NR2E3 ag-2)
O=C(CSc1nnc(CNC(=O)c2ccco2)o1)Nc1cccc(Cl)c1	none
CSc1ccccc1-c1nnc(-c2ccc(Cl)c(Cl)c2)o1	NR1D1 modulator 47 | Rev-erbA confirm 51 | RORg counter inactive
CCOC(=O)c1cc2c(nc1NC(=S)NCc1ccccc1)CCCC2	NR1D1 modulator 37.6 | Rev-erbA confirm 22.9
CCN(Cc1nc2cc(Cl)ccc2c(=O)[nH]1)C(=O)C1CC(=O)N(c2cccc3ccccc23)C1 (stereo not drawn)	none
CCCCc1nnc(NC(=O)C2CCN(c3ncnc4sc(C)c(C)c34)CC2)s1	NR1D1 modulator 19 | Rev-erbA confirm inactive
O=C1c2ccc(-c3ccc(F)cc3OCc3ccccc3)cc2S(=O)(=O)c2cccc(C(=O)N3CCN(c4ncc(Br)cn4)CC3)c21	NR1D1 modulator 75 (no result: NR2E3 ag-2) | Rev-erbA confirm 66
O=C(O)CC1(CC(=O)NCc2ccc(C(F)(F)F)cc2)CCCCC1	none
C[C@@H]1O[C@@H](OC[C@H]2OC(Oc3c(-c4ccc(OCCO)c(OCCO)c4)oc4cc(OCCO)cc(O)c4c3=O)[C@H](O)[C@@H](O)[C@@H]2O)[C@H](O)[C@H](O)[C@H]1O (stereo partly drawn)	none (no result: NR2E3 ag-1, VLA-4 inh, PG9 Ab binder, NR2E3 ag-2)
O=C(/C=C1\OCc2ccccc21)c1ccccc1	NR1D1 modulator 13 (no result: NR2E3 ag-1, VLA-4 inh, NR2E3 ag-2) | Rev-erbA confirm inactive
COc1ccccc1NC(=O)c1ccc2nsnc2c1	none
CC(C)(C)c1ccc(-n2ncc3c2CCCC3NC(=O)CCn2cncn2)cc1 (stereo not drawn)	none
c1ccc(-c2nc(-n3nc4ccccc4n3)nc3ccccc23)cc1	none
Cc1ccc(NC(=O)CSc2nc3ccccc3nc2N2CCOCC2)c(C)c1	NR1D1 modulator 38 | Rev-erbA confirm 40 | RORg counter inactive
O=C(Nc1nccs1)c1c(O)c2cccc3c2n(c1=O)CCC3	NR1D1 modulator 36 (no result: NR2E3 ag-1) | Rev-erbA confirm 30
Cc1cc(C)nc(N2N=C(C(F)(F)F)CC2=O)n1	none
O=c1c2cc3c(cc2[nH]c(=S)n1C1CCN(Cc2ccccc2)CC1)OCO3	NR1D1 modulator 15.1 | Rev-erbA confirm inactive

Bioassay records deposited in PubChem by several laboratories.
